# Data from ChEMBL document CHEMBL5661984, “Allosteric ligands for the pharmacologically dark receptors GPR68 and GPR65” (Nature, 2015).
# Calls of active or inactive are those of the source. The rule behind the calls is not given here.
# What was measured:
# [1] = target: T1, G-protein coupled receptor 68 (Homo sapiens, UniProt Q15743); assay: Binding affinity to GPR68 expressed in human HEK293T cells assessed as cAMP production in presence of H+ proton by Split-luciferase based luminescence counter analysis; type: cell-based; conditions: filed as positive allosteric modulator
# T1 sequence (Q15743 whole entry): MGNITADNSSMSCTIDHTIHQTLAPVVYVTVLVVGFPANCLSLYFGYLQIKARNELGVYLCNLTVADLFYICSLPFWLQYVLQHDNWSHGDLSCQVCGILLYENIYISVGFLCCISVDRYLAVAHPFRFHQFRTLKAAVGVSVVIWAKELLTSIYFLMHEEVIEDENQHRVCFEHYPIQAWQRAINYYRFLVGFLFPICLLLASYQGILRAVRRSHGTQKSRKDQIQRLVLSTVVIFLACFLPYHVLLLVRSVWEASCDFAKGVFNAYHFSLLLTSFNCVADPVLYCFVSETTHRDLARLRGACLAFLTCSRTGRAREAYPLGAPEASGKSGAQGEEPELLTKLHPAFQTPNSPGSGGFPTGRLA
# In short: (§1)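 Proton concentration-response of GPR68 (wild type or E160A/K/Q, R189L/M, H269F mutants) in transiently transfected HEK293-T cells. Read-out: GloSensor cAMP, with luciferin loading 90 min at 37°C at pH 8.4. Run with and without increasing modulator concentrations; 20 min at room temperature before luminescence. Proton KA fixed to the proton EC50 without modulator. KB, τA, α, β fitted globally with an operational allosteric model. n=4.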
# [2] = target: T2, G-protein coupled receptor 65 (Homo sapiens, UniProt Q8IYL9); assay: Antagonist activity against GPR65 (unknown origin) transfected in human HEK293T cells incubated for 15 mins by luminescence counter analysis; type: functional, cell-based; conditions: for Activity: filed as antagonist
# T2 sequence (Q8IYL9 whole entry): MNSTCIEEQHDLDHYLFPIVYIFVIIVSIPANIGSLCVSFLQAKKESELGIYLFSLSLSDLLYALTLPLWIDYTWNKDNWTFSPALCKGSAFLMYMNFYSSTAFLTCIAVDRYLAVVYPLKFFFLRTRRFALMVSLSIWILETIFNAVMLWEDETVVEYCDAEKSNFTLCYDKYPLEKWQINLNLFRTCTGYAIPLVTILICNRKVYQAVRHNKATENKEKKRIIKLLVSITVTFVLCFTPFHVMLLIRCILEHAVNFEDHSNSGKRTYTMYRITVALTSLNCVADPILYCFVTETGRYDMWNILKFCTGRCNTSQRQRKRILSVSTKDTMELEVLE
# In short: (§2)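 GloSensor split-luciferase cAMP assay. HEK293-T cells transiently co-transfected with GPR65 (wild type or the D153A, R187L, F242A or Y272A mutant) and GloSensor 7A reporter. Cells plated in DMEM with 1% dialyzed FBS for at least 6 h, then loaded with luciferin (4 mM, in drug buffer pH 8.4) for 90 min at 37°C. Compounds added at set pH in HBSS with 10 mM HEPES/10 mM MES, with TAPS for higher pH. Luminescence read after about 20 min at room temperature. Data normalized to buffer basal and fitted to a 4-parameter logistic.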
# [3] = target: T2, G-protein coupled receptor 65; assay: Antagonist activity against GPR65 (unknown origin) transfected in human HEK293T cells incubated for 15 mins by luminescence counter analysis relative to control; type: functional, cell-based; in short: as §2
# [4] = target: T2, G-protein coupled receptor 65; assay: Agonist activity against GPR65 (unknown origin) transfected in human HEK293T cells on pH 6.80 to 7.40 at 30 uM incubated for 15 mins by luminescence counter analysis; type: functional, cell-based
# HEK293T [5] = assay: Antagonist activity against GPR65 Y272A mutant (unknown origin) transfected in human HEK293T cells incubated for 15 mins by luminescence counter analysis; type: cell-based; conditions: filed as antagonist; in short: as §2
# HEK293T [6] = assay: Antagonist activity against GPR65 F242A mutant (unknown origin) transfected in human HEK293T cells incubated for 15 mins by luminescence counter analysis; type: cell-based; conditions: filed as antagonist; in short: as §2
# [7] = Antagonist activity against GPR65 D153A mutant (unknown origin) transfected in human HEK293T cells incubated for 15 mins by luminescence counter analysis relative to control; conditions: HEK-293T, 0.25 h, condition central nervous system disease; in short: as §2
# [8] = Antagonist activity against GPR65 D153A mutant (unknown origin) transfected in human HEK293T cells incubated for 15 mins by luminescence counter analysis; type: cell-based; conditions: HEK-293T, 0.25 h; in short: as §2
# HEK293T [9] = assay: Antagonist activity against GPR65 R187L mutant (unknown origin) transfected in human HEK293T cells incubated for 15 mins by luminescence counter analysis; type: cell-based; conditions: filed as antagonist; in short: as §2
# [10] = target: C-X-C chemokine receptor type 4 (Homo sapiens) (UniProt P61073); assay: Agonist activity against CXCR4 receptor (unknown origin) transfected in human HEK293T cells at 10 uM incubated for 15 mins in presence of CXCL12 by luminescence counter analysis; type: functional, cell-based
# Sequence of C-X-C chemokine receptor type 4 (Homo sapiens) (P61073 whole entry): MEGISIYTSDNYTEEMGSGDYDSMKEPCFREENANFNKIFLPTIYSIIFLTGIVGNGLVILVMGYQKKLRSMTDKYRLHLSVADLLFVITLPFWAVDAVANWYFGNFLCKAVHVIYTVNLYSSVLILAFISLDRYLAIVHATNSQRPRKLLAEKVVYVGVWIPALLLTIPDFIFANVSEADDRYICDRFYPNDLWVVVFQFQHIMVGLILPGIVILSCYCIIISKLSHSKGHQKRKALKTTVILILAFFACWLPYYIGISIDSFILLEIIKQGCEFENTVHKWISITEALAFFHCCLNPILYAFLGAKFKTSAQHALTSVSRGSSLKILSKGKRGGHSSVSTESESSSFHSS
# In short: (§3)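 HEK293-T cells transiently transfected with CXCR4 and the GloSensor cAMP reporter, plated in DMEM with 1% dialyzed FBS. Test compound at 10 μM in 20 mM HEPES/HBSS, pH 7.4, 15 min at room temperature. Agonist mode: luciferin (4 mM final) plus 200 nM isoproterenol added, 20 min. Antagonist mode: compound 10 min, then reference agonist at EC80 for 10 min, then luciferin/isoproterenol. Luminescence read. CXCL12 (1 or 3 μM) is the agonist control and AMD3100 (10 μM) the antagonist control. n=2.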
# [11] = target: C-X-C chemokine receptor type 4 (Homo sapiens) (UniProt P61073); assay: Antagonist activity against CXCR4 receptor (unknown origin) transfected in human HEK293T cells at 10 uM incubated for 15 mins in presence of AMD3100 by luminescence counter analysis; type: functional, cell-based; in short: as §3
# [12] = target: T1, G-protein coupled receptor 68; assay: Positive allosteric modulator activity at GPR68 expressed in human HEK293T cells assessed as cAMP production in presence of H+ proton by Split-luciferase based luminescence counter analysis (reference value: 26.4 to 43.8 %); type: functional, cell-based; conditions: filed as positive allosteric modulator; in short: as §1
# [13] = target: T1, G-protein coupled receptor 68; assay: Positive allosteric modulator activity at GPR68 expressed in human HEK293T cells assessed as cAMP production in presence of H+ proton by Split-luciferase based luminescence counter analysis (reference value: 6.53 to 6.72); type: functional, cell-based
# [14] = target: T2, G-protein coupled receptor 65; assay: Agonist activity against GPR65 (unknown origin) transfected in human HEK293T cells incubated for 15 mins by luminescence counter analysis; type: functional, cell-based; conditions: filed as agonist; in short: as §2
compound,measurement,setting,value
Nc1nc(NCc2cccc(F)c2)nc(-c2cccc(F)c2N)n1,pKb,[1],3.88
O=C(Nc1nc(-c2ccc3c(c2)OCCO3)cs1)c1csnn1,Activity,[2],Active
COc1ccc(-c2csc(NC(=O)CSc3nc[nH]n3)n2)cc1OC,Emax,[3],2.2%
same,EC50,[2],0.501 µM
same,Activity,[4],inactive
same,Activity,HEK293T [5],Active
same,Activity,HEK293T [6],Active
same,Emax,[7],1.5%
same,EC50,[8],6.31 µM
same,Activity,HEK293T [9],Active
Nc1nc(NCc2cccc(F)c2)nc(-c2ccc(F)c(F)c2CO)n1,pKb,[1],4.01
O=C1CN=C(c2ccccc2Cl)c2cc([N+](=O)[O-])ccc2N1,Activity,[10],inactive
same,Activity,[11],inactive
O=C1N[C@H](c2cccc([N+](=O)[O-])c2)c2c(-c3ccco3)n[nH]c21,Emax,[12],60.3%
same,pKb,[1],4.42
same,EC50,[13],107 nM
O=C1CCc2cc(-c3csc(NC(=O)c4ccc(-c5ccccc5F)o4)n3)ccc2N1,Activity,[2],Active
Nc1nc(NCCc2ccccc2)nc(-c2ccccc2CO)n1,pKb,[1],5.43
CCCCNc1c(C(=O)OCC)c(C)nc2c1cnn2CC,pKb,[1],5.2
O=C1CN=C(c2ccccc2)c2cc(Cl)ccc2N1,Activity,[10],inactive
same,Activity,[11],inactive
Nc1nc(NCCCc2ccccc2)nc(-c2ccccc2CO)n1,pKb,[1],5.75
Nc1nc(NCCCCc2ccccc2)nc(-c2ccccc2CO)n1,pKb,[1],5.82
CN1N=C(SCc2ccc(Cl)cc2Cl)Sc2c1cnn(C)c2=O,Emax,[3],7.6%
same,EC50,[2],7.76 µM
same,Activity,HEK293T [5],Active
same,Activity,[14],Active
same,Activity,HEK293T [6],Active
same,Emax,[7],8.1%
same,EC50,[8],1.29 µM
same,Activity,HEK293T [9],Active
COc1ccc(CNc2nc(N)nc(-c3ccccc3CO)n2)cc1,pKb,[1],4.35
Nc1nc(NCc2ccccc2)nc(-c2ccccc2N)n1,Emax,[12],50.2%
same,pKb,[1],5.22
same,EC50,[13],63.1 nM
CC(=O)c1cccc(-c2nc(N)nc(Nc3ccc(C)cc3)n2)c1,Emax,[12],67.3%
same,pKb,[1],6.31
same,EC50,[13],57.5 nM
Nc1nc(NCc2ccccc2F)nc(-c2cc(F)c(F)cc2N)n1,pKb,[1],4.93
